Experimental data reported in the RNAGym collection of RNA variant scans (doi:10.1002/anie.201605470).

B1: Osa-1-4 twister ribozyme (parent)
chain: CCGCCUAACACUGCCAAUGCCGGUCCCAAGCCCGGAUAAAAGUGGAGGGGGCGG

Variants of: B1
Assay: self-cleavage, relative activity (ratio to wild type); higher = more cleavage; co-transcriptional
Procedure, shortened: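 Relative activity is the fraction cleaved divided by that of the wild-type ribozyme. The library came from a DNA template for a 54-nucleotide Oryza sativa twister ribozyme, doped at the 48 positions downstream of the cleavage site with 97 % wild-type base and 1 % of each other base. After 2 h of in vitro transcription at 37 °C with co-transcriptional self-cleavage, the RNA was reverse-transcribed with a template-switching oligonucleotide, amplified by PCR and deep-sequenced, and reads with or without upstream sequence gave the cleavage status.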

Question: With CCGCCUAACACUGCCAAUGCCGGUCCCAAGCCCGGAUAAGAGUGGAGGGGGCGG as the variant, how does the self-cleavage read?
Answer: 0.91

Question: Which self-cleavage does the source give for CCGCCUAACACUGCCAAUGGCGGUCCCAAGCCCGGAUAACAGUGGAGGGGGCGG here?
Answer: 0.04

Question: Which self-cleavage does the source give for CCGCCUAACACUGCCAAUGUCGGUCCCAAGCCCGGAUAACAGUGGAGGGGGCGG here?
Answer: 0.08

Question: With CCGCCUAACACUGCCAAUGACGGUCCCAAGCCCGGAUAACAGUGGAGGGGGCGG as the variant, how does the self-cleavage read?
Answer: 0.09

Question: With CCGCCUAACACUGCCAAAGCCGGUCCCAAGCCCGGAUAACAGUGGAGGGGGCGG as the variant, how does the self-cleavage read?
Answer: 0.07

Question: Which self-cleavage does the source give for CCGCCUAACACUGCCAACGCCGGUCCCAAGCCCGGAUAACAGUGGAGGGGGCGG here?
Answer: 0.08

Question: For CCGCCUAACACUGCCAAGGCCGGUCCCAAGCCCGGAUAACAGUGGAGGGGGCGG, which self-cleavage is on record?
Answer: 0.09

Question: With CCGCCUAACACUGCCAAUGCCGGUGCCAAGCCCGGAUAACAGUGGAGGGGGCGG as the variant, how does the self-cleavage read?
Answer: 0.03

Question: Which self-cleavage does the source give for CCGCCUAACACUGCCAAUGCCGGUACCAAGCCCGGAUAACAGUGGAGGGGGCGG here?
Answer: 0.03

Question: With CCGCCUAACACUGCCAAUGCCGGUUCCAAGCCCGGAUAACAGUGGAGGGGGCGG as the variant, how does the self-cleavage read?
Answer: 0.04

Question: For CCGCCUAACACUGCCAAUCCCGGUCCCAAGCCCGGAUAACAGUGGAGGGGGCGG, which self-cleavage is on record?
Answer: 0.02

Question: With CCGCCUAACACUGCCAAUACCGGUCCCAAGCCCGGAUAACAGUGGAGGGGGCGG as the variant, how does the self-cleavage read?
Answer: 0.07

Question: For CCGCCUAACACUGCCAAUUCCGGUCCCAAGCCCGGAUAACAGUGGAGGGGGCGG, which self-cleavage is on record?
Answer: 0.04

Question: Which self-cleavage does the source give for CCGCCUAACACGGCCAAUGCCGGUCCCAAGCCCGGAUAACAGUGGAGGGGGCGG here?
Answer: 0.47

Question: With CCGCCUAACACCGCCAAUGCCGGUCCCAAGCCCGGAUAACAGUGGAGGGGGCGG as the variant, how does the self-cleavage read?
Answer: 0.07

Question: For CCGCCUAACACAGCCAAUGCCGGUCCCAAGCCCGGAUAACAGUGGAGGGGGCGG, which self-cleavage is on record?
Answer: 0.5

Question: For CCGCCUAACACUGCCAAUGCCGGUCUCAAGCCCGGAUAACAGUGGAGGGGGCGG, which self-cleavage is on record?
Answer: 0.04

Question: Which self-cleavage does the source give for CCGCCUAACACUGCCAAUGCCGGUCGCAAGCCCGGAUAACAGUGGAGGGGGCGG here?
Answer: 0.02

Question: For CCGCCUAACACUGCCAAUGCCGGUCACAAGCCCGGAUAACAGUGGAGGGGGCGG, which self-cleavage is on record?
Answer: 0.02

Question: With CCGCCUAACACUGCCAAUGCCGGUCCCAAGCCCGGAUAACAGUGAAGGGGGCGG as the variant, how does the self-cleavage read?
Answer: 0.04

Question: For CCGCCUAACACUGCCAAUGCCGGUCCCAAGCCCGGAUAACAGUGUAGGGGGCGG, which self-cleavage is on record?
Answer: 0.03

Question: With CCGCCUAACACUGCCAAUGCCGGUCCCAAGCCCGGAUAACAGUGCAGGGGGCGG as the variant, how does the self-cleavage read?
Answer: 0.03

Question: With CCGCCUAACACUGCCAAUGCCGGUCCCAAGCCCGGAUAACAGUGGAGGCGGCGG as the variant, how does the self-cleavage read?
Answer: 0.02

Question: For CCGCCUAACACUGCCAAUGCCGGUCCCAAGCCCGGAUAACAGUGGAGGUGGCGG, which self-cleavage is on record?
Answer: 0.03

Question: Which self-cleavage does the source give for CCGCCUAACACUGCCAAUGCCGGUCCCAAGCCCGGAUAACAGUGGAGGAGGCGG here?
Answer: 0.04

Question: For CCGCCUAACACUGCCAAUGCCGGUCCAAAGCCCGGAUAACAGUGGAGGGGGCGG, which self-cleavage is on record?
Answer: 0.05

Question: Which self-cleavage does the source give for CCGCCUAACACUGCCAAUGCCGGUCCUAAGCCCGGAUAACAGUGGAGGGGGCGG here?
Answer: 0.03

Question: For CCGCCUAACACUGCCAAUGCCGGUCCGAAGCCCGGAUAACAGUGGAGGGGGCGG, which self-cleavage is on record?
Answer: 0.02

Question: Which self-cleavage does the source give for CCGCCUAACACUGCCAAUGCCUGUCCCAAGCCCGGAUAACAGUGGAGGGGGCGG here?
Answer: 0.07

Question: With CCGCCUAACACUGCCAAUGCCCGUCCCAAGCCCGGAUAACAGUGGAGGGGGCGG as the variant, how does the self-cleavage read?
Answer: 0.02

Question: For CCGCCUAACACUGCCAAUGCCAGUCCCAAGCCCGGAUAACAGUGGAGGGGGCGG, which self-cleavage is on record?
Answer: 0.09

Question: Which self-cleavage does the source give for CCGCCUAACACUGCCAAUGCCGGUCCCAAGCCCGGAUAACAGUGGAGGGGGCCG here?
Answer: 0.04

Question: With CCGCCUAACACUGCCAAUGCCGGUCCCAAGCCCGGAUAACAGUGGAGGGGGCUG as the variant, how does the self-cleavage read?
Answer: 0.05

Question: With CCGCCUAACACUGCCAAUGCCGGUCCCAAGCCCGGAUAACAGUGGAGGGGGCAG as the variant, how does the self-cleavage read?
Answer: 0.09

Question: For CCGCCUAACACUGCCAAUGCCGGUCCCAAGCCCGGAUAACAAUGGAGGGGGCGG, which self-cleavage is on record?
Answer: 0.07

Question: With CCGCCUAACACUGCCAAUGCCGGUCCCAAGCCCGGAUAACAUUGGAGGGGGCGG as the variant, how does the self-cleavage read?
Answer: 0.03

Question: For CCGCCUAACACUGCCAAUGCCGGUCCCAAGCCCGGAUAACACUGGAGGGGGCGG, which self-cleavage is on record?
Answer: 0.06

Question: Which self-cleavage does the source give for CCGCCUAACACUGCCAAUGCCGGUCCCAAACCCGGAUAACAGUGGAGGGGGCGG here?
Answer: 0.02

Question: For CCGCCUAACACUGCCAAUGCCGGUCCCAAUCCCGGAUAACAGUGGAGGGGGCGG, which self-cleavage is on record?
Answer: 0.01

Question: Which self-cleavage does the source give for CCGCCUAACACUGCCAAUGCCGGUCCCAACCCCGGAUAACAGUGGAGGGGGCGG here?
Answer: 0.02

Question: With CCGCCUAACACUGCCAAUGCUGGUCCCAAGCCCGGAUAACAGUGGAGGGGGCGG as the variant, how does the self-cleavage read?
Answer: 0.09

Question: With CCGCCUAACACUGCCAAUGCGGGUCCCAAGCCCGGAUAACAGUGGAGGGGGCGG as the variant, how does the self-cleavage read?
Answer: 0.02

Question: Which self-cleavage does the source give for CCGCCUAACACUGCCAAUGCAGGUCCCAAGCCCGGAUAACAGUGGAGGGGGCGG here?
Answer: 0.07

Question: For CCGCCUAACACUGCGAAUGCCGGUCCCAAGCCCGGAUAACAGUGGAGGGGGCGG, which self-cleavage is on record?
Answer: 0.04

Question: With CCGCCUAACACUGCUAAUGCCGGUCCCAAGCCCGGAUAACAGUGGAGGGGGCGG as the variant, how does the self-cleavage read?
Answer: 0.05

Question: Which self-cleavage does the source give for CCGCCUAACACUGCCAAUGCCGGUCCCAAGCCCCGAUAACAGUGGAGGGGGCGG here?
Answer: 0.06

Question: Which self-cleavage does the source give for CCGCCUAACACUGCCAAUGCCGGUCCCAAGCCCUGAUAACAGUGGAGGGGGCGG here?
Answer: 0.05

Question: For CCGCCUAACACUGCCAAUGCCGGUCCCAAGCCCAGAUAACAGUGGAGGGGGCGG, which self-cleavage is on record?
Answer: 0.06

Question: With CCGCCUCACACUGCCAAUGCCGGUCCCAAGCCCGGAUAAGAGUGGAGGGGGCGG as the variant, how does the self-cleavage read?
Answer: 0.05
